Source: ChEMBL document CHEMBL1126762, “Synthesis and anaerobic activity of novel 1-carba-1-dethiacephalosporins” (J Med Chem, 1993)
Converted amounts (≈) assume the structure as drawn.

Legend:
Eikenella corrodens = experiment: Antibacterial activity against anaerobic Bacteroides corrodens 1874; assay type: functional
Method in brief: (§1)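 MIC by agar dilution following the NCCLS M11-A2 (2nd ed.) procedure for antimicrobial testing of anaerobic bacteria.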

Phocaeicola vulgatus = experiment: Antibacterial activity against anaerobic Bacteroides vulgatus 1211; assay type: functional; method in brief: as §1
[1] = system: Bacteroides thetaiotaomicron; experiment: Antibacterial activity against anaerobic Bacteroides thetaiotaomicron 1438; assay type: functional; method in brief: as §1
[2] = system: Prevotella melaninogenica; experiment: Antibacterial activity against anaerobic Bacteroides melaninogenicus 1856/28; assay type: functional; method in brief: as §1
[3] = system: Prevotella melaninogenica; experiment: Antibacterial activity against anaerobic Bacteroides melaninogenicus 2736; assay type: functional; method in brief: as §1
Bacteroides fragilis [4] = experiment: Antibacterial activity against anaerobic Bacteroides fragilis 111; assay type: functional; method in brief: as §1
Bacteroides fragilis [5] = experiment: Antibacterial activity against anaerobic; assay type: functional; method in brief: as §1
Bacteroides fragilis [6] = experiment: Antibacterial activity against anaerobic Bacteroides fragilis 1936B; assay type: functional; method in brief: as §1
Clostridioides difficile = experiment: Antibacterial activity against anaerobic Clostridium difficile 2994 strain; assay type: functional; method in brief: as §1
Clostridium perfringens = experiment: Antibacterial activity against anaerobic Clostridium perfringens 81; assay type: functional
Method in brief: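 Agar dilution MIC following NCCLS document M11-A2 (Vol. 10, no. 15), the method for antimicrobial testing of anaerobic bacteria; value reported as minimum inhibitory concentration.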

Clostridium septicum = experiment: Antibacterial activity against anaerobic Clostridium septicum 1128; assay type: functional; method in brief: as §1
Escherichia coli = experiment: Antibacterial activity against aerobic Escherichia coli EC14; assay type: functional
Method in brief: (§2)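 MIC by agar dilution following the NCCLS M7-A2 (2nd ed.) procedure for bacteria that grow aerobically.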

[7] = Antibacterial activity against anaerobic Eubacterium aerofaciens 1235; assay type: functional; settings: Collinsella aerofaciens; method in brief: as §1
Klebsiella aerogenes = experiment: Antibacterial activity against aerobic Enterobacter aerogenes C32; assay type: functional; method in brief: as §2
[8] = Antibacterial activity against anaerobic Fusobacterium symbiosum 1470; assay type: functional, fusobacterium symbosium; method in brief: as §1
[9] = system: Fusobacterium necrophorum; experiment: Antibacterial activity against anaerobic Fusobacterium necrophorum 6054A; assay type: functional; method in brief: as §1
Haemophilus influenzae = experiment: Antibacterial activity against aerobic Haemophilus influenzae RES 76; assay type: functional; method in brief: as §2
Klebsiella pneumoniae = experiment: Antibacterial activity against aerobic Klebsiella pneumoniae X26; assay type: functional; method in brief: as §2
[10] = system: Peptostreptococcus anaerobius; experiment: Antibacterial activity against anaerobic Peptostreptococcus anaerobius 1451; assay type: functional; method in brief: as §1
[11] = Antibacterial activity against anaerobic Peptostreptococcus intermedius 1264; assay type: functional; method in brief: as §1
Pseudomonas aeruginosa = experiment: Antibacterial activity against aerobic Pseudomonas aeruginosa X239 strain; assay type: functional; method in brief: as §2
[12] = Antibacterial activity against anaerobic Peptococcus asaccharolyticus 1302; assay type: functional; settings: Peptoniphilus asaccharolyticus; method in brief: as §1
Anaerococcus prevotii = experiment: Antibacterial activity against anaerobic Peptococcus prevoti 1281; assay type: functional; method in brief: as §1
Cutibacterium acnes = experiment: Antibacterial activity against anaerobic Propionibacterium acnes 79; assay type: functional; method in brief: as §1
[13] = system: Staphylococcus epidermidis; experiment: Antibacterial activity against aerobic Staphylococcus epidermidis 222; assay type: functional; method in brief: as §2
Streptococcus pneumoniae = experiment: Antibacterial activity against aerobic Streptococcus pneumoniae PARK; assay type: functional; method in brief: as §2
Staphylococcus aureus = experiment: Antibacterial activity against aerobic Staphylococcus aureus X1.1 strain; assay type: functional; method in brief: as §2
Bacteroides fragilis [14] = experiment: Antibacterial activity against anaerobic Bacteroides fragilis 1877; assay type: functional; method in brief: as §1
[15] = Area under plasma time curve determined in male rat; assay type: ADME, organism-based
Method in brief: (§3)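 Male Sprague-Dawley rats given 20 mg/kg i.v. in saline through an indwelling jugular vein cannula, which was also used for serial blood sampling over 6 h. Plasma drug measured by agar well diffusion bioassay with Micrococcus luteus ATCC9241 (detection limit 3.2 μg/mL plasma). AUC by Simpson's rule.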

[16] = Maximum concentration reached following intravenous administration in male rat; assay type: ADME, organism-based; design: route intravenous; settings: in vivo; method in brief: as §3

With CO[C@@]1(NC(=O)Cc2cccs2)C(=O)N2C(C(=O)O)=C(COC(N)=O)CS[C@@H]21 [CEFOXITIN] the MIC (Eikenella corrodens) was 4 µg/mL (≈ 9.36 µM), the MIC (Phocaeicola vulgatus) was 8 µg/mL (≈ 18.7 µM) and the MIC [1] was 2 µg/mL (≈ 4.68 µM). The MIC [2] was 4 µg/mL (≈ 9.36 µM), the MIC [3] was 8 µg/mL (≈ 18.7 µM) and the MIC (Bacteroides fragilis [4]) was 8 µg/mL (≈ 18.7 µM). It also gave an MIC (Bacteroides fragilis [5]) of 4 µg/mL (≈ 9.36 µM), an MIC (Bacteroides fragilis [6]) of 8 µg/mL (≈ 18.7 µM) and an MIC (Clostridioides difficile) of 32 µg/mL (≈ 74.9 µM). It also gave an MIC (Clostridium perfringens) of 2 µg/mL (≈ 4.68 µM), an MIC (Clostridium septicum) of 4 µg/mL (≈ 9.36 µM) and an MIC (Escherichia coli) of 2 µg/mL (≈ 4.68 µM). For the same compound, the MIC [7] was 8 µg/mL (≈ 18.7 µM), the MIC (Klebsiella aerogenes) was over 128 µg/mL and the MIC [8] was 8 µg/mL (≈ 18.7 µM). For the same compound, the MIC [9] was at most 0.5 µg/mL, the MIC (Haemophilus influenzae) was 2 µg/mL (≈ 4.68 µM) and the MIC (Klebsiella pneumoniae) was 1 µg/mL (≈ 2.34 µM). It also gave an MIC [10] of 2 µg/mL (≈ 4.68 µM), an MIC [11] of 2 µg/mL (≈ 4.68 µM) and an MIC (Pseudomonas aeruginosa) of over 128 µg/mL. For the same compound, the MIC [12] was at most 0.5 µg/mL, the MIC (Anaerococcus prevotii) was 1 µg/mL (≈ 2.34 µM) and the MIC (Cutibacterium acnes) was 2 µg/mL (≈ 4.68 µM). The MIC [13] was 4 µg/mL (≈ 9.36 µM), the MIC (Streptococcus pneumoniae) was 0.5 µg/mL (≈ 1.17 µM) and the MIC (Staphylococcus aureus) was 4 µg/mL (≈ 9.36 µM).

For CO[C@@]1(NC(=O)C2SC(=C(C(N)=O)C(=O)O)S2)C(=O)N2C(C(=O)O)=C(CSc3nnnn3C)CS[C@@H]21 (stereo partly drawn) [CEFOTETAN], the MIC (Eikenella corrodens) was 8 µg/mL (≈ 13.9 µM), the MIC (Phocaeicola vulgatus) was 4 µg/mL (≈ 6.95 µM) and the MIC [1] was 1 µg/mL (≈ 1.74 µM). For the same compound, the MIC [2] was 128 µg/mL (≈ 222 µM), the MIC [3] was 128 µg/mL (≈ 222 µM) and the MIC (Bacteroides fragilis [4]) was 8 µg/mL (≈ 13.9 µM). The MIC (Bacteroides fragilis [14]) was 8 µg/mL (≈ 13.9 µM), the MIC (Bacteroides fragilis [6]) was 8 µg/mL (≈ 13.9 µM) and the MIC (Clostridioides difficile) was 16 µg/mL (≈ 27.8 µM). For the same compound, the MIC (Clostridium perfringens) was 1 µg/mL (≈ 1.74 µM), the MIC (Clostridium septicum) was 4 µg/mL (≈ 6.95 µM) and the MIC (Escherichia coli) was 0.125 µg/mL (≈ 0.217 µM). The MIC [7] was 4 µg/mL (≈ 6.95 µM), the MIC (Klebsiella aerogenes) was 8 µg/mL (≈ 13.9 µM) and the MIC [8] was 128 µg/mL (≈ 222 µM). For the same compound, the MIC [9] was over 128 µg/mL, the MIC (Haemophilus influenzae) was 1 µg/mL (≈ 1.74 µM) and the MIC (Klebsiella pneumoniae) was 0.125 µg/mL (≈ 0.217 µM). It also gave an MIC [10] of 128 µg/mL (≈ 222 µM), an MIC [11] of 8 µg/mL (≈ 13.9 µM) and an MIC (Pseudomonas aeruginosa) of over 128 µg/mL. The MIC [12] was 1 µg/mL (≈ 1.74 µM), the MIC (Anaerococcus prevotii) was 8 µg/mL (≈ 13.9 µM) and the MIC (Cutibacterium acnes) was 1 µg/mL (≈ 1.74 µM). For the same compound, the MIC [13] was 16 µg/mL (≈ 27.8 µM), the MIC (Streptococcus pneumoniae) was 4 µg/mL (≈ 6.95 µM) and the MIC (Staphylococcus aureus) was 8 µg/mL (≈ 13.9 µM).

Nc1nc(/C(=N/OCCF)C(=O)N[C@@H]2C(=O)N3C(C(=O)O)=C(Sc4ncc([N+](=O)[O-])s4)CC[C@H]23)cs1 gave an AUC [15] of 11100 ng·h/mL, an MIC (Eikenella corrodens) of 8 µg/mL (≈ 14.3 µM) and an MIC (Phocaeicola vulgatus) of 1 µg/mL (≈ 1.79 µM). For the same compound, the MIC [1] was at most 0.5 µg/mL, the MIC [2] was 2 µg/mL (≈ 3.59 µM) and the MIC [3] was 1 µg/mL (≈ 1.79 µM). It also gave an MIC (Bacteroides fragilis [4]) of 4 µg/mL (≈ 7.17 µM), an MIC (Bacteroides fragilis [14]) of 1 µg/mL (≈ 1.79 µM) and an MIC (Bacteroides fragilis [6]) of 4 µg/mL (≈ 7.17 µM). For the same compound, the MIC (Clostridioides difficile) was 4 µg/mL (≈ 7.17 µM), the MIC (Clostridium perfringens) was 1 µg/mL (≈ 1.79 µM) and the MIC (Clostridium septicum) was 1 µg/mL (≈ 1.79 µM). The MIC (Escherichia coli) was 0.5 µg/mL (≈ 0.897 µM), the MIC [7] was 4 µg/mL (≈ 7.17 µM) and the MIC (Klebsiella aerogenes) was 1 µg/mL (≈ 1.79 µM). The MIC [8] was 1 µg/mL (≈ 1.79 µM), the MIC [9] was at most 0.5 µg/mL and the MIC (Haemophilus influenzae) was 0.008 µg/mL (≈ 0.0143 µM). The MIC (Klebsiella pneumoniae) was 0.008 µg/mL (≈ 0.0143 µM), the MIC [10] was at most 0.5 µg/mL and the MIC [11] was at most 0.5 µg/mL. The MIC (Pseudomonas aeruginosa) was over 128 µg/mL, the MIC [12] was at most 0.5 µg/mL and the MIC (Anaerococcus prevotii) was at most 0.5 µg/mL. It also gave an MIC (Cutibacterium acnes) of at most 0.5 µg/mL, an MIC [13] of 1 µg/mL (≈ 1.79 µM) and an MIC (Streptococcus pneumoniae) of 0.008 µg/mL (≈ 0.0143 µM). The MIC (Staphylococcus aureus) was 0.125 µg/mL (≈ 0.224 µM) and the Cmax [16] was 54.2 µg/mL.
